Residues, ends and D or L forms follow the SMILES beside them. *: point of attachment. X1 = N[C@@H](CCCCNC(=O)c1cnccn1)C(=O)N[C@@H](CCCCNC(=O)c1cnccn1)C(=O)N[C@@H](CCCCNC(=O)c1cnccn1)C(=O)*; Pyrazinecarbonyl = O=C(c1cnccn1)*
What was measured:
[1] = Binding affinity to HIV1 rev response element 2B RNA by 2-AP based displacement assay; design: species or system Human immunodeficiency virus 1
Procedure, shortened: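 2-AP-labeled RRE IIB (0.1 μM) refolded at 95 °C 3 min, snap-cooled; titrated with peptide 0–20 μM in 10 mM potassium phosphate, 100 mM KCl, 1 mM MgCl2, 20 mM NaCl, pH 7.0; excitation 310 nm, emission decrease at 372 nm; Kd from Hill fit; at least duplicate, SD. Competition lines include 10-fold excess unlabeled RNA/DNA competitor.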

[2] = tested on: Human immunodeficiency virus 1; assay: Binding affinity to HIV1 RRE RNA in HEK293T cells transfected with HIV1 CMV driven GagPol-RRE plasmid assessed as reduction in Rev-RRE dependent nuclear export by measuring intracellular p24 levels at 70 uM after 48 hrs by ELISA relative to control; type: cell-based
Procedure, shortened: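 HEK 293T cells transfected with Rev and CMV-driven GagPol-RRE plasmids plus luciferase control; peptides added 5 h after transfection at 70 μM; cells lysed ~48 h post-transfection and intracellular p24 quantified by ELISA as percent inhibition.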

Structure (SMILES) | Kd [1] [nM] | inhibition [2] [%]
N=C(N)N[C@H]1CN[C@@H](C(=O)N2C[C@H](N)C[C@@H]2C(=O)N[C@@H](Cc2cccc3ccccc23)C(=O)NCCCC[C@H](NC(=O)[C@H](Cc2cccc3ccccc23)NC(=O)[C@H]2C[C@@H](N)CN2C(=O)[C@H]2C[C@@H](NC(=N)N)CN2)C(=O)NCCN(CC(=O)NCCN(CC(=O)N[C@@H](Cc2cccc3ccccc23)C(=O)N[C@@H](Cc2ccc(O)cc2)C(N)=O)C(=O)Cn2cnc3c(=O)[nH]c(N)nc32)C(=O)Cn2cnc3c(=O)[nH]c(N)nc32)C1 | 660 | –
N=C(N)N[C@@H]1C[C@H](C(=O)N2C[C@H](NC(=N)N)C[C@@H]2C(=O)N[C@@H](CCCCNC(=O)c2cnccn2)C(=O)N[C@@H](Cc2ccc(O)cc2)C(N)=O)N(C(=O)[C@H](CCCCNC(=O)[C@H](CCCCNC(=O)c2cnccn2)NC(=O)[C@H]2C[C@@H](N)CN2C(=O)CN(CCN)C(=O)Cn2cnc3c(=O)[nH]c(N)nc32)NC(=O)[C@H](CCCCNC(=O)c2cnccn2)NC(=O)[C@H]2C[C@@H](N)CN2C(=O)CN(CCN)C(=O)Cn2cnc3c(=O)[nH]c(N)nc32)C1 | 1640 | > 50
NC(=O)[C@H](Cc1ccc(O)cc1)NC(=O)[C@H](CCCCNC(=O)c1cnccn1)NC(=O)[C@H](CCCCNC(=O)c1cnccn1)NC(=O)[C@H](CCCCNC(=O)c1cnccn1)NC(=O)[C@H](CCCCNC(=O)[C@H](CCCCNC(=O)c1cnccn1)NC(=O)[C@H](CCCCNC(=O)c1cnccn1)NC(=O)[C@@H](N)CCCCNC(=O)c1cnccn1)NC(=O)[C@H](CCCCNC(=O)c1cnccn1)NC(=O)[C@H](CCCCNC(=O)c1cnccn1)NC(=O)[C@@H](N)CCCCNC(=O)c1cnccn1 (H-K(Pyrazinecarbonyl)K(Pyrazinecarbonyl)K(Pyrazinecarbonyl)K(X1)K(Pyrazinecarbonyl)K(Pyrazinecarbonyl)K(Pyrazinecarbonyl)Y-NH2) | > 10000 | –
N=C(N)N[C@@H]1C[C@H](C(=O)N[C@@H](Cc2ccc(O)cc2)C(N)=O)N(C(=O)[C@H](Cc2cccc3ccccc23)NC(=O)[C@H](CCCCNC(=O)c2cnccn2)NC(=O)[C@H](CCCCNC(=O)[C@H](Cc2cccc3ccccc23)NC(=O)[C@H](CCCCNC(=O)c2ccc(B3OC(=O)c4cc(O)ccc4O3)cc2)NC(=O)[C@H]2C[C@@H](NC(=N)N)CN2)NC(=O)[C@H](Cc2cccc3ccccc23)NC(=O)[C@H](CCCCNC(=O)c2ccc(B3OC(=O)c4cc(O)ccc4O3)cc2)NC(=O)[C@H]2C[C@@H](NC(=N)N)CN2)C1 | 4960 | –
N=C(N)N[C@H]1CN[C@@H](C(=O)N2C[C@H](N)C[C@@H]2C(=O)N2C[C@H](N)C[C@@H]2C(=O)NCCCC[C@H](NC(=O)[C@H]2C[C@@H](N)CN2C(=O)[C@H]2C[C@@H](N)CN2C(=O)[C@H]2C[C@@H](NC(=N)N)CN2)C(=O)N[C@@H](CCCCNC(=O)c2cnccn2)C(=O)NCCN(CC(=O)N2C[C@H](N)C[C@@H]2C(=O)N[C@@H](Cc2ccc(O)cc2)C(N)=O)C(=O)Cn2cnc3c(=O)[nH]c(N)nc32)C1 | 1020 | –
N=C(N)N[C@H]1CN[C@@H](C(=O)N2C[C@H](N)C[C@@H]2C(=O)NCCN(CC(=O)NCCCC[C@H](NC(=O)CN(CCNC(=O)[C@H]2C[C@@H](N)CN2C(=O)[C@H]2C[C@@H](NC(=N)N)CN2)C(=O)Cn2cnc3c(=O)[nH]c(N)nc32)C(=O)NCCN(CC(=O)N[C@@H](CCCCNC(=O)c2ccc(B3OC(=O)c4cc(O)ccc4O3)cc2)C(=O)N[C@@H](CCCCNC(=O)c2cnccn2)C(=O)N[C@@H](Cc2ccc(O)cc2)C(N)=O)C(=O)Cn2cnc3c(=O)[nH]c(N)nc32)C(=O)Cn2cnc3c(=O)[nH]c(N)nc32)C1 | 1180 | –
N=C(N)N[C@H]1CN[C@@H](C(=O)N2C[C@H](N)C[C@@H]2C(=O)N2C[C@H](N)C[C@@H]2C(=O)NCCCC[C@H](NC(=O)[C@H]2C[C@@H](N)CN2C(=O)[C@H]2C[C@@H](N)CN2C(=O)[C@H]2C[C@@H](NC(=N)N)CN2)C(=O)N[C@@H](CCCCNC(=O)c2cnccn2)C(=O)N[C@@H](Cc2cccc3ccccc23)C(=O)N2C[C@H](N)C[C@@H]2C(=O)N[C@@H](Cc2ccc(O)cc2)C(N)=O)C1 | 2980 | –
N=C(N)N[C@@H]1C[C@H](C(=O)NCCN(CC(=O)N[C@@H](CCCCNC(=O)c2ccc(B(O)O)cc2)C(=O)N[C@@H](Cc2ccc(O)cc2)C(N)=O)C(=O)Cn2cnc3c(=O)[nH]c(N)nc32)N(C(=O)[C@H](CCCCNC(=O)[C@H]2C[C@@H](NC(=N)N)CN2C(=O)[C@H]2C[C@@H](NC(=N)N)CN2C(=O)[C@H]2C[C@@H](N)CN2)NC(=O)[C@H]2C[C@@H](NC(=N)N)CN2C(=O)[C@H]2C[C@@H](NC(=N)N)CN2C(=O)[C@H]2C[C@@H](N)CN2)C1 | 410 | > 50
N=C(N)N[C@@H]1C[C@H](C(=O)N2C[C@H](NC(=N)N)C[C@@H]2C(=O)N[C@@H](CCCCNC(=O)c2cnccn2)C(=O)N[C@@H](Cc2ccc(O)cc2)C(N)=O)N(C(=O)[C@H](CCCCNC(=O)[C@H](CCCCNC(=O)c2cnccn2)NC(=O)[C@H]2C[C@@H](N)CN2C(=O)[C@H]2C[C@@H](NC(=N)N)CN2)NC(=O)[C@H](CCCCNC(=O)c2cnccn2)NC(=O)[C@H]2C[C@@H](N)CN2C(=O)[C@H]2C[C@@H](NC(=N)N)CN2)C1 | 1300 | –

The next lines start with results.

Kd [1] [nM] | Structure (SMILES) | inhibition [2] [%]
1500 | N=C(N)N[C@@H]1C[C@H](C(=O)N[C@@H](Cc2ccc(O)cc2)C(N)=O)N(C(=O)[C@H](CCCCNC(=O)c2cnccn2)NC(=O)[C@H](Cc2cccc3ccccc23)NC(=O)[C@H](CCCCNC(=O)[C@H](CCCCNC(=O)c2ccc(B(O)O)cc2)NC(=O)[C@H]2C[C@@H](N)CN2C(=O)[C@H]2C[C@@H](NC(=N)N)CN2)NC(=O)[C@H](CCCCNC(=O)c2ccc(B(O)O)cc2)NC(=O)[C@H]2C[C@@H](N)CN2C(=O)[C@H]2C[C@@H](NC(=N)N)CN2)C1 | > 50
4460 | N=C(N)N[C@@H]1C[C@H](C(=O)N[C@@H](Cc2ccc(O)cc2)C(N)=O)N(C(=O)[C@H](CCCCNC(=O)c2ccc(B(O)O)cc2)NC(=O)[C@H](CCCCNC(=O)c2ccc(B(O)O)cc2)NC(=O)[C@H](CCCCNC(=O)[C@H]2C[C@@H](N)CN2C(=O)[C@H]2C[C@@H](N)CN2C(=O)[C@H]2C[C@@H](NC(=N)N)CN2)NC(=O)[C@H]2C[C@@H](N)CN2C(=O)[C@H]2C[C@@H](N)CN2C(=O)[C@H]2C[C@@H](NC(=N)N)CN2)C1 | –
1110 | N=C(N)N[C@@H]1C[C@H](C(=O)N2C[C@H](N)C[C@@H]2C(=O)N[C@@H](Cc2ccc(O)cc2)C(N)=O)N(C(=O)CN(CCNC(=O)[C@H](CCCCNC(=O)[C@H]2C[C@@H](NC(=N)N)CN2C(=O)[C@H]2C[C@@H](N)CN2C(=O)[C@@H](N)CCCCNC(=O)c2cnccn2)NC(=O)[C@H]2C[C@@H](NC(=N)N)CN2C(=O)[C@H]2C[C@@H](N)CN2C(=O)[C@@H](N)CCCCNC(=O)c2cnccn2)C(=O)Cn2cnc3c(=O)[nH]c(N)nc32)C1 | –
3180 | NC(=O)[C@H](Cc1ccc(O)cc1)NC(=O)[C@H]1C[C@@H](N)CN1C(=O)CN(CCNC(=O)[C@H](CCCCNC(=O)c1cnccn1)NC(=O)[C@H](CCCCNC(=O)[C@H](Cc1cccc2ccccc12)NC(=O)[C@H](CCCCNC(=O)c1ccc(B(O)O)cc1)NC(=O)[C@H]1C[C@@H](N)CN1)NC(=O)[C@H](Cc1cccc2ccccc12)NC(=O)[C@H](CCCCNC(=O)c1ccc(B(O)O)cc1)NC(=O)[C@H]1C[C@@H](N)CN1)C(=O)Cn1cnc2c(=O)[nH]c(N)nc21 | –
2570 | N=C(N)N[C@@H]1C[C@H](C(=O)NCCCC[C@H](NC(=O)[C@H]2C[C@@H](NC(=N)N)CN2C(=O)[C@H]2C[C@@H](N)CN2C(=O)[C@H]2C[C@@H](NC(=N)N)CN2)C(=O)N2C[C@H](N)C[C@@H]2C(=O)N2C[C@H](N)C[C@@H]2C(=O)N[C@@H](CCCCNC(=O)c2ccc(B3OC(=O)c4cc(O)ccc4O3)cc2)C(=O)N[C@@H](Cc2ccc(O)cc2)C(N)=O)N(C(=O)[C@H]2C[C@@H](N)CN2C(=O)[C@H]2C[C@@H](NC(=N)N)CN2)C1 | > 50
1320 | N=C(N)N[C@@H]1C[C@H](C(=O)N[C@@H](CCCCNC(=O)c2cnccn2)C(=O)N2C[C@H](N)C[C@@H]2C(=O)N[C@@H](Cc2ccc(O)cc2)C(N)=O)N(C(=O)[C@H](CCCCNC(=O)[C@H]2C[C@@H](N)CN2C(=O)[C@H]2C[C@@H](N)CN2C(=O)[C@H]2C[C@@H](NC(=N)N)CN2)NC(=O)[C@H]2C[C@@H](N)CN2C(=O)[C@H]2C[C@@H](N)CN2C(=O)[C@H]2C[C@@H](NC(=N)N)CN2)C1 | –
1760 | N=C(N)N[C@H]1CN[C@@H](C(=O)N2C[C@H](N)C[C@@H]2C(=O)N2C[C@H](N)C[C@@H]2C(=O)NCCCC[C@H](NC(=O)[C@H]2C[C@@H](N)CN2C(=O)[C@H]2C[C@@H](N)CN2C(=O)[C@H]2C[C@@H](NC(=N)N)CN2)C(=O)NCCN(CC(=O)NCCN(CC(=O)N2C[C@H](N)C[C@@H]2C(=O)N[C@@H](Cc2ccc(O)cc2)C(N)=O)C(=O)Cn2cnc3c(=O)[nH]c(N)nc32)C(=O)Cn2cnc3c(=O)[nH]c(N)nc32)C1 | –
> 10000 | N=C(N)N[C@H]1CN[C@@H](C(=O)N[C@@H](CCCCNC(=O)c2ccc(B3OC(=O)c4cc(O)ccc4O3)cc2)C(=O)N[C@@H](CCCCNC(=O)c2ccc(B3OC(=O)c4cc(O)ccc4O3)cc2)C(=O)NCCCC[C@H](NC(=O)[C@H](CCCCNC(=O)c2ccc(B3OC(=O)c4cc(O)ccc4O3)cc2)NC(=O)[C@H](CCCCNC(=O)c2ccc(B3OC(=O)c4cc(O)ccc4O3)cc2)NC(=O)[C@H]2C[C@@H](NC(=N)N)CN2)C(=O)N[C@@H](CCCCNC(=O)c2ccc(B3OC(=O)c4cc(O)ccc4O3)cc2)C(=O)N[C@@H](CCCCNC(=O)c2cnccn2)C(=O)N[C@@H](Cc2cccc3ccccc23)C(=O)N[C@@H](Cc2ccc(O)cc2)C(N)=O)C1 | –
720 | N=C(N)N[C@@H]1C[C@H](C(=O)N2C[C@H](N)C[C@@H]2C(=O)N[C@@H](Cc2ccc(O)cc2)C(N)=O)N(C(=O)[C@H]2C[C@@H](N)CN2C(=O)[C@H](CCCCNC(=O)[C@H]2C[C@@H](N)CN2C(=O)[C@H]2C[C@@H](NC(=N)N)CN2C(=O)[C@H]2C[C@@H](N)CN2)NC(=O)[C@H]2C[C@@H](N)CN2C(=O)[C@H]2C[C@@H](NC(=N)N)CN2C(=O)[C@H]2C[C@@H](N)CN2)C1 | –

— ChEMBL document CHEMBL4152378, “Discovery of a Branched Peptide That Recognizes the Rev Response Element (RRE) RNA and Blocks HIV-1 Replication” (J Med Chem, 2018)
